Measured values published in PubChem BioAssay.
Activity calls are given as the source filed them.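 How the source made its calls, unless noted: active means GFP response above 150% of the DMSO level; inconclusive means fewer than 70 events counted for a yeast strain; inactive means the rest.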

Experiments:
[1] = hit retest on RPL19A-GFP reporter strain – cell-based, S. cerevisiae, flow cytometry, cherry picks, mother/daughter gates, confirmation (AID 2270;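 active means GFP response below 50% of the DMSO control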); details: 3 h, at 10 µM, stronger effect = lower value, 100 = same GFP as DMSO wells
[2] = yeast TOR pathway reporter LAP4-GFP change – cell-based, cherry picks, flow cytometry, mother/daughter gates, confirmation (AID 2271;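 active means GFP response above 150% of the DMSO control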;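 further: ratio of sample to DMSO plate mean so 100% equals DMSO level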); details: S. cerevisiae LAP4-GFP strain, 3 h, at 10 µM, stronger effect = higher value, 100 means same as DMSO control
Outline: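 System: Alexa 633-stained baker's yeast GFP-fusion strain; quantity: 0.2 OD600 cells; timing: compound exposure 3 h at 30 °C, end-over-end rotation; detection: HT flow cytometry, GFP fluorescence channel; measure: per-gate (all, mother, daughter) GFP response vs DMSO; control set: DMSO-only negative wells, rapamycin 400 ng/mL positive wells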

[3] = TOR pathway reporter MEP2-GFP, retest of hits – S. cerevisiae, flow cytometry GFP, cherry picks, confirmation (AID 2272;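 active means GFP response above 150% of the DMSO control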;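 further: ratio of well signal to plate DMSO mean so 100% equals DMSO level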); details: S. cerevisiae MEP2-GFP strain, 3 h, at 10 µM, stronger effect = higher value
[4] = yeast AGP1-GFP fluorescence change, single-dose – cell-based, flow cytometry, S. cerevisiae, cherry picks, confirmation (AID 2273);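 further: median GFP channel fluorescence over the whole cell population gate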; details: S. cerevisiae AGP1-GFP strain, 3 h, at 10 µM
[5] = TOR pathway CIT2 reporter hit retest – S. cerevisiae, GFP fusion, cherry picks, mother/daughter gates, confirmation (AID 2274); details: S. cerevisiae CIT2-GFP strain, flow cytometry, 3 h, at 10 µM, stronger effect = higher value
[6] = measured here: daughter cell gate
[7] = measured here: mother cell gate
[8] = measured here: daughter cell gate response
[9] = measured here: mother cell gate response

SMILES | GFP response vs DMSO [1] | GFP response vs DMSO [1, 6] [%] | GFP response vs DMSO [1, 7] [%] | GFP response relative to DMSO [2] | GFP response relative to DMSO [2, 8] [%] | GFP response relative to DMSO [2, 9] [%] | GFP response vs DMSO [3] | GFP response, % of DMSO [4] | GFP response, % of DMSO [5] | GFP response, % of DMSO [5, 6] [%] | GFP response, % of DMSO [5, 7] [%]
CCCn1c(=N)c(C(=O)NC2CCCC2)cc2c(=O)n3cccc(C)c3nc21 | 100% (inactive) | 85.2 | 78 | 96.2% (inactive) | 100 | 99.3 | 104% (inactive) | 104% (inactive) | 104% (inactive) | – | –
O=C(O)Cn1cc(/C=C/[N+](=O)[O-])c2ccccc21 | 97.6% (inactive) | 98.4 | 97.2 | 102% (inactive) | 101 | 100 | 100% (inactive) | 93.9% (inactive) | 99.7% (inactive) | 99.1 | 99.7
CCn1cc(/C=C/c2cc[n+](C)cc2)c2ccccc21 | 105% (inactive) | 101 | 107 | 117% (inactive) | 119 | 117 | 154% (inactive) | 108% (inactive) | – | – | –
O=C(O)Cc1ccc2ccc3ccccc3c2c1 | 96.8% (inactive) | 92.8 | 97.8 | 106% (inactive) | 105 | 105 | 102% (inactive) | 96.1% (inactive) | 104% (inactive) | 99.7 | 104
O=C(Nc1nc(-c2ccccc2)cs1)c1cccc([N+](=O)[O-])c1 | 102% (inactive) | 100 | 94.5 | 101% (inactive) | 95.9 | 95.2 | 105% (inactive) | 108% (inactive) | 98.8% (inactive) | – | –
O=S(=O)(c1ccc(C2CCCCC2)cc1)N1CCOCC1 | 92.4% (inactive) | 92.7 | 90.1 | 102% (inactive) | 97.5 | 105 | 105% (inactive) | 102% (inactive) | 100% (inactive) | 93.8 | 101
CCOc1ccccc1N1CCN(C(=O)c2ccccc2)CC1 | 97.6% (inactive) | 98.5 | 98.8 | 101% (inactive) | 101 | 103 | 102% (inactive) | 101% (inactive) | 101% (inactive) | 100 | 99.1
COc1ccc(/C=C/C(=O)c2ccccc2O)cc1 | 96.8% (inactive) | 96.7 | 98.8 | 102% (inactive) | 99.3 | 99.5 | 102% (inactive) | 102% (inactive) | 99.3% (inactive) | 100 | 98
CCOC(=O)c1ccc(NC(=O)CCc2nc(-c3cccc(C)c3)no2)cc1 | 97.8% (inactive) | 98.5 | 98.8 | 102% (inactive) | 101 | 101 | 106% (inactive) | 95.8% (inactive) | 102% (inactive) | 102 | 99.1
COC(=O)c1cccc(-n2c(CCC(=O)O)ccc2-c2cccs2)c1 | 99.2% (inactive) | 98.9 | 100 | 104% (inactive) | 103 | 103 | 98.8% (inactive) | 103% (inactive) | 97.2% (inactive) | 96.8 | 97.7
Cc1cccc(N2C(=O)c3cccc4c(N(C)CCO)ccc(c34)C2=O)c1 | 98.8% (inactive) | 96.9 | 99 | 110% (inactive) | 106 | 109 | 103% (inactive) | 101% (inactive) | 105% (inactive) | 105 | 104
Cc1ccccc1Oc1ncnc2oc(-c3ccccc3)cc12 | 100% (inactive) | 98.9 | 101 | 96.7% (inactive) | 96 | 97.2 | 102% (inactive) | 97.2% (inactive) | 99.7% (inactive) | 99.1 | 96.1
Cc1ccc(-c2csc(NC(=O)c3cccc([N+](=O)[O-])c3)n2)cc1 | 101% (inactive) | 98.1 | 97.5 | 97% (inactive) | 95.9 | 97.3 | 107% (inactive) | 99.6% (inactive) | 98.8% (inactive) | 97.4 | 93.2
CCn1c(=O)c(C(=O)Nc2nc3ccccc3[nH]2)c(O)c2ccccc21 | 82.3% (inactive) | 87.3 | 67 | 169% (active) | 109 | 185 | 159% (inactive) | 96.2% (inactive) | 128% (inactive) | 99.1 | 109
O=C(O)c1ccc(Sc2ccccn2)c([N+](=O)[O-])c1 | 98% (inactive) | 99.1 | 98.2 | 96.7% (inactive) | 97.6 | 95.1 | 102% (inactive) | 97% (inactive) | 99.7% (inactive) | 101 | 98.5
O=C(/C=C/c1ccccn1)c1cc(Br)ccc1O | 81.7% (inactive) | 93.3 | 72.8 | 218% (active) | 177 | 210 | 109% (inactive) | 102% (inactive) | 86.1% (inactive) | 94.8 | 77.3

SMILES | GFP response vs DMSO [1] | GFP response vs DMSO [1, 6] [%] | GFP response vs DMSO [1, 7] [%] | GFP response relative to DMSO [2] | GFP response relative to DMSO [2, 8] [%] | GFP response relative to DMSO [2, 9] [%] | GFP response vs DMSO [3] | GFP response, % of DMSO [4] | GFP response, % of DMSO [5] | GFP response, % of DMSO [5, 6] [%] | GFP response, % of DMSO [5, 7] [%]
CCNC(=O)c1c(O)c2cccc3c2n(c1=O)CC3 | 103% (inactive) | 101 | 103 | 103% (inactive) | 101 | 105 | 94.7% (inactive) | 99% (inactive) | 98.8% (inactive) | 101 | 98.1
Cc1ccc(NC(=S)NCC23C=CC(O2)C2C(=O)N(c4ccc(C)cc4)C(=O)C23)cc1 (centres undefined) | 102% (inactive) | 101 | 102 | 105% (inactive) | 105 | 106 | 104% (inactive) | 98.9% (inactive) | 100% (inactive) | 98.1 | 101
CCc1noc(C)c1C(=O)Nc1nc(-c2ccc(Cl)cc2Cl)c(C)s1 | 98.8% (inactive) | 99.1 | 98.8 | 98.8% (inactive) | 99.3 | 97.5 | 99.5% (inactive) | 102% (inactive) | 96.4% (inactive) | 96.4 | 94.5
O=C(CCC(F)(F)F)N1CCC(CO)(CCc2ccccc2)CC1 | 102% (inactive) | 99.8 | 102 | 91.4% (inactive) | 95.6 | 92.1 | 102% (inactive) | 101% (inactive) | 107% (inactive) | 106 | 106
COc1ccc(C2=CC(=O)N(Nc3ccccc3)C2=O)cc1 | 102% (inactive) | 101 | 95.8 | 178% (active) | 170 | 172 | 107% (inactive) | 105% (inactive) | 99.1% (inactive) | 108 | 90.2
OCc1ccccc1SSc1ccccc1CO | 101% (inactive) | 99.2 | 98.5 | 149% (inactive) | 137 | 156 | 100% (inactive) | 104% (inactive) | 103% (inactive) | 101 | 99.8
COc1ccc(C(=O)c2no[n+]([O-])c2C(=O)c2ccc(OC)cc2)cc1 | 90.1% (inactive) | 83.3 | 86.6 | 149% (inactive) | 134 | 153 | 94.1% (inactive) | 92.9% (inactive) | 82.6% (inactive) | 77.1 | 73.6
CC1CCCCN1S(=O)(=O)c1ccc(C(=O)Nc2nnc(-c3ccccc3Cl)o2)cc1 (centres undefined) | 97.8% (inactive) | 97.9 | 98.4 | 94.1% (inactive) | 94.4 | 91.9 | 102% (inactive) | 98.3% (inactive) | 99.7% (inactive) | 101 | 98.5
O=c1c2ccccc2nc(-c2ccccc2)n1CCN1CCOCC1 | 101% (inactive) | 102 | 101 | 97% (inactive) | 97.5 | 98.4 | 101% (inactive) | 106% (inactive) | 98.8% (inactive) | 95.6 | 96.8
CCOC(=O)C(=CNNc1ccccc1)C(=O)OCC | 106% (inactive) | 105 | 105 | 136% (inactive) | 133 | 140 | 113% (inactive) | 102% (inactive) | 103% (inactive) | 101 | 103
N=C1/C(=C\c2ccc(Br)o2)C(=O)N=C2SC(CC(=O)N3CCCCC3)=NN12 | 97.4% (inactive) | 96.8 | 95.5 | 104% (inactive) | 103 | 102 | 103% (inactive) | 104% (inactive) | 107% (inactive) | 108 | 108
COc1ccc(N/N=C(\C#N)C(N)=O)cc1 | 83.7% (inactive) | 64.6 | 83.7 | 166% (active) | 136 | 185 | 141% (inactive) | 125% (inactive) | 136% (inactive) | 114 | 135
CNc1cc(CSC)nc(SCc2ccc(Cl)cc2Cl)n1 | 93.5% (inactive) | 88.6 | 96.1 | 125% (inactive) | 118 | 131 | 102% (inactive) | 90.4% (inactive) | 88.3% (inactive) | 86.2 | 89
CCOC(=O)CCS(=O)(=O)c1nc(-c2ccccc2)cc(C(F)(F)F)n1 | 98.8% (inactive) | 102 | 93.5 | 164% (active) | 153 | 170 | 146% (inactive) | 127% (inactive) | 100% (inactive) | 106 | 92.3
Cc1cc(C)c(S(C)(=O)=O)c(S(=O)(=O)c2ccc(Cl)cc2)n1 | 100% (inactive) | 100 | 100 | 99.2% (inactive) | 97.6 | 99.3 | 98.3% (inactive) | 100% (inactive) | 103% (inactive) | 103 | 101
